This note sets out measurements from ChEMBL document CHEMBL3526048, “In vitro metabolism of rivoglitazone, a novel peroxisome proliferator-activated receptor γ agonist, in rat, monkey, and human liver microsomes and freshly isolated hepatocytes” (Drug Metab Dispos, 2011).

The target of series [1] is T1, UDP-glucuronosyltransferase 1A3 (Homo sapiens, UniProt P35503).
T1 sequence (P35503 whole entry): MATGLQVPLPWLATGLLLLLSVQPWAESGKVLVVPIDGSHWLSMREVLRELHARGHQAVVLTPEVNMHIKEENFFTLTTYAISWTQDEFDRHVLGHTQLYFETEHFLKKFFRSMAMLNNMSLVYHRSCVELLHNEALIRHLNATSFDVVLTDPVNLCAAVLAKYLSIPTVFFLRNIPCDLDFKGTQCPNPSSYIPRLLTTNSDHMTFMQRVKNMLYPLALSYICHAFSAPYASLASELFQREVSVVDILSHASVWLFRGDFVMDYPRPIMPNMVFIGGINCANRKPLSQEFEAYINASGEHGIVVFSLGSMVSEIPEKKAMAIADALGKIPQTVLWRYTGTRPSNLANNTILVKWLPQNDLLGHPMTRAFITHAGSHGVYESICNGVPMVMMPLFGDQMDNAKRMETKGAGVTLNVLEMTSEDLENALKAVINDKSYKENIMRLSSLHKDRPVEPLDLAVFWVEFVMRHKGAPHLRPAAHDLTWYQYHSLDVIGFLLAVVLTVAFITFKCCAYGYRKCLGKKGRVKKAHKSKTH
Put plainly: Activity of human UGT1A3 expressed in microsomes isolated from baculovirus infected insect cell assessed as enzyme-mediated (2S,3S,4S,5R,6R)-3,4,5-trihydroxy-6-(5-(4-((6-methoxy-1-methyl-1H-benzo[d]imidazol-2-yl)methoxy)benzyl)-2,4-dioxothiazolidin-3-yl)tetrahydro-2H-pyran-2-carboxylic acid formation at 20 uM after 4 hrs by radio-HPLC/LC-MS/MS analysis in presence of UDPGA and UDPGA/SAM. Type of series: ADME. The method, boiled down:
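Alamethicin (50 μg/mg protein, 15 min on ice) pretreated expressed human UGT microsomes (1 mg/ml protein) from baculovirus-infected insect cells. Incubation with [¹⁴C]rivoglitazone (20 μM) in 100 mM Tris-HCl (pH 7.5) with 10 mM MgCl₂, started by 5 mM UDPGA, 4 h at 37°C with shaking. UGT insect-cell control supersomes were run alongside. Acetonitrile stop, concentrated supernatant analysed by radio-HPLC, LC-MS and LC-MS/MS.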

Series [2] addresses Cytochrome P450 2C9 (Homo sapiens, UniProt P11712). Put plainly: Activity of human CYP2C9 expressed in microsomes isolated from baculovirus infected insect cell assessed as enzyme-mediated 3-(4-((6-methoxy-1-methyl-1H-benzo[d]imidazol-2-yl)methoxy)phenyl)-2-(methylsulfonyl)propanamide formation at 20 uM after 2 hrs by radio-HPLC/LC-MS/MS analysis in presence of NADPH-generating system/SAM. Type of series: ADME.

For series [3], the target named is T2, UDP-glucuronosyltransferase 1A6 (Homo sapiens, UniProt P19224).
T2 sequence (P19224 whole entry): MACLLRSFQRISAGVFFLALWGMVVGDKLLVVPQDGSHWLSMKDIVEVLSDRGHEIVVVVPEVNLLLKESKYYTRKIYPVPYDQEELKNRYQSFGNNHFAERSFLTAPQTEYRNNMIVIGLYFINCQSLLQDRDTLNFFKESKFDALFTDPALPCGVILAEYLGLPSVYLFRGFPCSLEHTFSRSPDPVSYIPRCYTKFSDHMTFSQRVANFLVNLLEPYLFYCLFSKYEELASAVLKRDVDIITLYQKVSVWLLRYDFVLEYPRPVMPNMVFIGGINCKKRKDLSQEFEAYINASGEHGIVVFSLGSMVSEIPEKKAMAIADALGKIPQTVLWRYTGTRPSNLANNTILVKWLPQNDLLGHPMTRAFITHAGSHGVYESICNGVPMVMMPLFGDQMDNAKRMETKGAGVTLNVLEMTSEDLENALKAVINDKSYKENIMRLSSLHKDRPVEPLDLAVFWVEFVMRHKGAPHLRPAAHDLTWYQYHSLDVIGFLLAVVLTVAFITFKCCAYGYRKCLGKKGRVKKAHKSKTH
Put plainly: Activity of human UGT1A6 expressed in microsomes isolated from baculovirus infected insect cell assessed as enzyme-mediated 2-mercapto-3-(4-((6-methoxy-1-methyl-1H-benzo[d]imidazol-2-yl)methoxy)phenyl)propanoic acid formation at 20 uM after 4 hrs by radio-HPLC/LC-MS/MS analysis in presence of UDPGA. The format is ADME.

Series [4] addresses T3, Cytochrome P450 2C8 (Homo sapiens, UniProt P10632).
T3 sequence (P10632 whole entry): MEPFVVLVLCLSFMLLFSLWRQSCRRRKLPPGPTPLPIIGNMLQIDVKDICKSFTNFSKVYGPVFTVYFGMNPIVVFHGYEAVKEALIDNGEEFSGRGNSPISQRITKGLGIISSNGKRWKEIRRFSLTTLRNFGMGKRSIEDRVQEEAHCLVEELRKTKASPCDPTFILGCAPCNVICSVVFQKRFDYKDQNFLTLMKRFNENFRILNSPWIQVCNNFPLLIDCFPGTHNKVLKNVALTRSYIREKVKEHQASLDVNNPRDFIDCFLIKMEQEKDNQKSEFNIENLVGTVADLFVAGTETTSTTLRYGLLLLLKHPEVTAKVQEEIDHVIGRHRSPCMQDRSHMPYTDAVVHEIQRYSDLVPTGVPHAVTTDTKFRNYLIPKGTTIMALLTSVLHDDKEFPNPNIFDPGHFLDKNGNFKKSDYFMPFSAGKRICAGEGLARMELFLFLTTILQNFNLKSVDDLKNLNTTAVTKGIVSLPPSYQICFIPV
Put plainly: Activity of human CYP2C8 expressed in microsomes isolated from baculovirus infected insect cell assessed as enzyme-mediated 5-(4-((6-hydroxy-1-methyl-1H-benzo[d]imidazol-2-yl)methoxy)benzyl)thiazolidine-2,4-dione formation at 20 uM after 2 hrs by radio-HPLC/LC-MS/MS analysis in presence of NADPH-generating system and NADPH-generating system/SAM. The format is ADME. In short, it runs like this:
(§1)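 Baculovirus/insect-cell microsomes expressing single human CYPs, 1 mg/ml protein, with 50 mM potassium phosphate (pH 7.4) or 100 mM Tris-HCl (pH 7.5). NADPH-generating system: 2 mM NADP⁺, 20 mM glucose 6-phosphate, 2 units/ml G6PDH, 10 mM MgCl₂. [¹⁴C]rivoglitazone at 20 μM, 2 h at 37°C with shaking. Control used insect-cell control supersomes. Stopped with acetonitrile; supernatant concentrated under nitrogen; metabolites analysed by radio-HPLC, LC-MS and LC-MS/MS.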

The nature of series [5]: Drug metabolism in monkey hepatocytes assessed as formation of 2-amino-3-((1-carboxy-2-(4-((6-methoxy-1-methyl-1H-benzo[d]imidazol-2-yl)methoxy)phenyl)ethyl)disulfanyl)propanoic acid at 30 uM after 3 hrs by radio-HPLC/LC-MS/MS analysis. As to conditions: cynomolgus monkey.
The target in series [6] is Cytochrome P450 2C19 (Homo sapiens, UniProt P33261). Put plainly: Activity of human CYP2C19 expressed in microsomes isolated from baculovirus infected insect cell assessed as enzyme-mediated 5-(4-((6-hydroxy-1-methyl-1H-benzo[d]imidazol-2-yl)methoxy)benzyl)thiazolidine-2,4-dione formation at 20 uM after 2 hrs by radio-HPLC/LC-MS/MS analysis in presence of NADPH-generating system and NADPH-generating system/SAM. The format is ADME. In short, it runs like this: as §1
Cytochrome P450 2C19, sequence (P33261 whole entry): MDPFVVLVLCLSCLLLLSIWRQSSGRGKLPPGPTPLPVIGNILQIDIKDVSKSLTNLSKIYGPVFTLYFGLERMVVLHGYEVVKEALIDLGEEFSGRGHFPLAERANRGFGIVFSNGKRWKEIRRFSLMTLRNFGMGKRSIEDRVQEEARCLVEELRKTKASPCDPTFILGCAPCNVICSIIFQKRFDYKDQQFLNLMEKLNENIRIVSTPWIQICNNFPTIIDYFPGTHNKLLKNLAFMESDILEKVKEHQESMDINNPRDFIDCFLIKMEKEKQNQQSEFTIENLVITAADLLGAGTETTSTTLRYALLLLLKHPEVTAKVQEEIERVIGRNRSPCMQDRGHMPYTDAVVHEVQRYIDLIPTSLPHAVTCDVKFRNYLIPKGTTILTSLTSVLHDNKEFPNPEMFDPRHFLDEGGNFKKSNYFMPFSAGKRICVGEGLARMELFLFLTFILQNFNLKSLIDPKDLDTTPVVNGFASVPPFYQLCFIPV

Cytochrome P450 2C9, sequence (P11712 whole entry): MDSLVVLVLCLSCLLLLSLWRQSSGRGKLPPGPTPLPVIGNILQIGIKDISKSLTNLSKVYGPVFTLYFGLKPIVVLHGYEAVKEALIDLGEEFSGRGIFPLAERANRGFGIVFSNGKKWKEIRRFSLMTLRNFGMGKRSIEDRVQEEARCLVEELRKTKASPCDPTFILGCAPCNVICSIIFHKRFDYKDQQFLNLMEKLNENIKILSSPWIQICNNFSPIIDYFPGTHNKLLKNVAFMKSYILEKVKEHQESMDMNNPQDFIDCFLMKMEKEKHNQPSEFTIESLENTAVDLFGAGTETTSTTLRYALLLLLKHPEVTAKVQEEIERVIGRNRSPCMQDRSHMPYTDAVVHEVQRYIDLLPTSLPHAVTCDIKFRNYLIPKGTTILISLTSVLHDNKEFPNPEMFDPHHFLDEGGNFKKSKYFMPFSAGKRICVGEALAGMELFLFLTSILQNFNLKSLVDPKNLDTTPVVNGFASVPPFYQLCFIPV

With `COc1ccc2nc(COc3ccc(C[14CH]4SC(=O)NC4=O)cc3)n(C)c2c1.Cl` (racemic), the Drug metabolism entry in series [1] is given as “metabolite_detected”; in series [2], “metabolite_not_detected”; in series [3] it was “metabolite_not_detected”; in series [4], “metabolite_detected”; in series [5] it was “metabolite_not_detected”; in series [6] it was “metabolite_detected”.
